# Assay outcomes as filed in PubChem BioAssay.
# RBBP9 inh: human RBBP9 inhibitors, primary screen, biochemical, fluorescence polarization, FP-Rh probe, HTS; Serine hydrolase RBBP9 (Homo sapiens), O75884; recombinant RBBP9; inhibition, % at 7.94 µM; actives 0.2% (n = 220,000); AID 1515, 2009;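 active = inhibition above the campaign mean of all tested compounds plus 3 SD, cut at about 14% in these data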;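 also: plate controls were DMSO wells with RBBP9 for no effect and wells lacking RBBP9 protein for full effect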
# Target sequence (O75884 whole entry, looked up): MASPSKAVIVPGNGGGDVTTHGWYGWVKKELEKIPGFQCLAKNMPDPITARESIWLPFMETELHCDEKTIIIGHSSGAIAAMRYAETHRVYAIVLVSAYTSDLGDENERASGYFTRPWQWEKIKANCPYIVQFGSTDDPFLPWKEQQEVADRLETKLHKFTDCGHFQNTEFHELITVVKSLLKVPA
#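 System: RBBP9 protein | Quantity: 2.5 µM RBBP9 dispensing solution, before mixing | Reagent: FP-Rh probe, 375 nM dispensing solution | Timing: Enzyme-compound preincubation 30 min, then probe labeling 45 min, 25 °C | Measured by: Fluorescence polarization | Read-out: % inhibition | Replication: One well per compound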
# Wee1 degr inh: Wee1 degradation inhibitors, primary screen, cell-based, HeLa, Wee1K328M-luciferase, luminescence; HeLa Luc-Wee1K328M stability; 100% = proteasome inhibitor MG132 effect; reporter increase, % at 5 µM; actives 1.2% (n = 220,000);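 active = activation above the mean of all tested compounds plus 3 SD, set per screening run, cut at about 8.8% in these data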;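 also: cells exposed to compound for 20 h before luminescence read; 0% = DMSO alone and 100% = MG132 at 30 µM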
# p97 inhibitor: inhibitors of human p97 ATPase, primary screen, biochemical. recombinant p97 ATPase, Kinase-Glo ATP luminescence, 3 h. inhibition, % at 8 µM. actives 0.42% (n = 220,000). AID 1481, 2009; in the data active = inhibition above about 15%;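 also: 0% = DMSO vehicle and 100% = wells lacking enzyme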
# L929 necroptosis: inhibitors of zVAD-triggered necroptosis, primary screen, L929 cells; actives 0.38% (n = 220,000); viability rescue, % at 10 µM; AID 1377, 2008; L929 zVAD necroptosis rescue, ATP luminescence, 24 h; with zVAD 60 µM;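 active = activation, scaled between plate controls, above about 75%, limit read from the data; inactive = activation under that limit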;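 also: 0% = zVAD with DMSO and 100% = DMSO alone without zVAD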
# TNF necrop inh: inhibitors of TNF-alpha triggered necroptosis, primary screen, cell-based, Jurkat FADD-/-, single concentration; activation (protection from cell death), % at 10 µM; Jurkat FADD-/- TNF necroptosis rescue, ATP luminescence, 24 h; 0 = TNF only, 100 = no-TNF cells; actives 0.068% (n = 220,000);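 active = activation, meaning protection from cell death, of at least 50% relative to plate controls; inactive = activation below 50%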;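 also: necroptosis triggered by 40 ng/mL TNF-alpha added together with compound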
# PfM18AAP inh-1: PfM18AAP inhibitors, malaria aminopeptidase, primary screen, biochemical, QFRET, recombinant enzyme. M18 aspartyl aminopeptidase (Plasmodium falciparum 3D7). H-Glu-NHMec fluorogenic cleavage. inhibition, % at 7.35 µM. actives 1.2% (n = 290,000). AID 1822, 2009;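 active = inhibition above the campaign mean inhibition over all tested compounds plus 3 SD, cut at about 28% in these data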;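 also: 0% = plate median of test compound wells and 100% = 2 mM ZnCl2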
# PfM18AAP inh-2: PfM18AAP inhibitors, malaria aminopeptidase, confirmation, biochemical, QFRET, recombinant enzyme, triplicate | shares compounds with PfM18AAP inh-1 | H-Glu-NHMec fluorogenic cleavage | inhibition, % at 7.35 µM | actives 28% (n = 2,400);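 active = mean inhibition over replicate wells above the hit cutoff set for the earlier primary screen, cut at about 29% in these data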;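 also: 0% = median of test compound wells and 100% = 2 mM ZnCl2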
# CTSL1 counter: cathepsin L1 inhibitors, retest, confirmation, counter-screen for PFM18AAP inhibitor project, biochemical, QFRET, triplicate | purified cathepsin L1, Z-Leu-Arg-MCA fluorescence | inhibition, % at 5.96 µM | 2,400 tested, under 10 active | shares compounds with PfM18AAP inh-1 | AID 2178, 2009;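 active = average inhibition across replicates above the hit cutoff set in the earlier primary screen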;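 also: 0% = median of test compound wells and 100% = Z-Phe-Ala-diazomethylketone 1 µM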
# Target sequence (P07711 whole entry, looked up): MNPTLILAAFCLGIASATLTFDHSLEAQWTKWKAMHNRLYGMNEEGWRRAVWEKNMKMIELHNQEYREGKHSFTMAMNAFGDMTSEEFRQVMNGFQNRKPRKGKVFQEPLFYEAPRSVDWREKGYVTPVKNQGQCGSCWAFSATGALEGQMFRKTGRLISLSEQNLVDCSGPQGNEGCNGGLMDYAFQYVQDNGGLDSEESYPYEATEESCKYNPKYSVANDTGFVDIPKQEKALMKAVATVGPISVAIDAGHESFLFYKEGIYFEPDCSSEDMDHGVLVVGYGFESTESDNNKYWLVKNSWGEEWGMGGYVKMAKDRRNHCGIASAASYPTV
# * hit, by the source's call; . = no result given. Compounds with a hit are over-represented: about 2.7% of the library has one in this group of screens.
SMILES,RBBP9 inh,Wee1 degr inh,p97 inhibitor,L929 necroptosis,TNF necrop inh,PfM18AAP inh-1,PfM18AAP inh-2,CTSL1 counter
O=C(Nc1ncn[nH]1)c1ccc([N+](=O)[O-])cc1[N+](=O)[O-],-3,1,2,0,0,44*,34*,1
FC(F)(F)c1cnc(COc2ccc(Cl)cc2Cl)c(Cl)c1,2,3,4,-1,7,7,.,.
CC(C)(C)C1CCC(=NNc2ncc(C(F)(F)F)cc2Cl)CC1 (centres undefined),7,-1,2,0,1,33*,3,4
CSc1ccc(C(=S)N2CCN(Cc3ccccc3)CC2)cc1,-6,-3,-1,0,1,41*,10,3
CN1CCN(C(=S)C(=O)Nc2ccc(Br)cc2)CC1,-4,3,-1,3,1,55*,14,-8
COc1ccc(OC)c2c1cc(C(=O)N[C@@H](C)C(=O)N[C@@H](C(=O)O)c1ccccc1)n2C,.,.,.,.,.,4,.,.
CCCN(C(=O)CSc1nc2ccccc2n1CC)C1CCS(=O)(=O)C1 (centres undefined),.,.,.,.,.,-13,.,.
Cn1c(CO)nc2cc(N)ccc21,-5,3,2,1,0,39*,-45,1
CC(C)c1nc2cc(C(=O)N3CCNC(=O)C3c3cccc(F)c3)ccc2o1 (centres undefined),.,.,.,.,.,-11,.,.
CC(=O)Nc1ccc(NC(=O)CSc2nc(N)c(NC(=O)c3ccco3)c(=O)[nH]2)cc1,.,.,.,.,.,6,.,.
O=C(O)CCOc1ccc2c(c1)OCCO2,-3,-1,4,0,-1,63*,-45,-3
CCn1c(-c2sc(-c3ccccc3)nc2C)n[nH]c1=S,-8,-1,-6,3,0,11,.,.
Cc1nn(C)c(-c2n[nH]c(=S)n2-c2ccccc2)c1Cl,-4,-1,-1,-1,0,32*,-9,-6
O=C(Cc1nnc(NC(=O)c2ccccc2)s1)N/N=C/c1ccc(O)cc1,.,.,.,.,.,-1,.,.
Cc1ccc(N2C(N)=C(C#N)C(c3cc(CN4CCOCC4)cs3)C3=C2CC(C)(C)CC3=O)cc1 (centres undefined),8,-1,0,1,0,0,.,.
COC(=O)C1=C(CS(=O)(=O)c2cc(OC)ccc2OC)NC(=O)NC1c1ccc(O)c(OC)c1 (centres undefined),.,.,.,.,.,-8,.,.
O=C(CSc1nc2cc(S(=O)(=O)N3CCOCC3)ccc2o1)Nc1c(F)cccc1F,3,1,4,2,0,32*,3,-1
CCCCOP(=O)(c1ccc(N(C)C)cc1)C(O)c1ccc(N(C)C)cc1 (centres undefined),.,.,.,.,.,34*,-59,5
COc1ccc(-n2c(Cn3nc(C(F)(F)F)cc3C)n[nH]c2=S)cc1,2,-2,4,1,1,32*,-17,-3
O=C(NNc1ccc(F)cc1F)c1c(F)cccc1Cl,-5,1,4,0,0,33*,6,2
Nc1c(S(=O)(=O)c2cccc(Cl)c2)c2nc3ccccc3nc2n1/N=C/c1ccc(O)c(O)c1,-5,-1,8,0,-17,44*,12,-4
Cc1nn2c(=S)[nH]nc2[nH]c1=O,-10,-4,6,2,1,7,.,.
Cc1cccc(OCc2nc(-c3ccccn3)n[nH]2)c1,-10,1,-4,2,0,14,.,.
O=c1c2cn[nH]c2[nH]c(=S)n1-c1cccc2ccccc12,2,2,5,.,1,51*,4,2
Cc1cc(SCC(=O)N/N=C/c2ccc(O)cc2O)nc2ccccc12,.,.,.,.,.,10,.,.
SMILES,RBBP9 inh,Wee1 degr inh,p97 inhibitor,L929 necroptosis,TNF necrop inh,PfM18AAP inh-1,PfM18AAP inh-2,CTSL1 counter
C=CCn1c(C)cc(C2=NNC(=NCc3ccccc3)SC2)c1C,3,0,6,6,1,-1,.,.
O=C(Nc1ncn[nH]1)c1ccccc1Br,0,-2,0,0,3,38*,44*,-4
Oc1ccc(-c2nc(-c3ccc(O)c(O)c3)cs2)cc1,14,6,13,53,-15,59*,71*,-13
Cc1ccc(-n2nc3c(c2NC(=O)c2ccc(F)c(F)c2)CS(=O)(=O)C3)cc1,.,.,.,.,.,-9,.,.
Cc1cc(NC(=O)c2ccc(Cl)c(S(=O)(=O)N3CCCCC3)c2)no1,.,.,.,.,.,-8,.,.
O=C(O)c1ccc2c(c1)CCC2,-3,3,2,3,0,-16,.,.
Cn1c(SCC(=O)c2ccc(O)c(O)c2)nnc1-c1ccccc1,.,.,.,.,.,48*,17,3
C/C(=N\Nc1ccc(C(=O)O)cc1)c1ccc(S(=O)(=O)NCc2ccco2)cc1,-7,4,2,1,-1,36*,1,2
Cc1ccc(C(=O)C(NC(=O)c2ccco2)Nc2sc3c(c2C(N)=O)CCCC3)cc1 (centres undefined),3,2,9,1,-2,40*,-27,-8
O=C(COc1cccc2ccccc12)NNC(=O)Nc1ccccc1,-4,-2,4,0,-1,1,.,.
Oc1ccc(N2CCN(Cc3cc4c(cc3Br)OCCO4)CC2)cc1,.,.,.,.,.,39*,-13,-1
CCOc1ccccc1NC(=O)NCc1ccco1,-11,-2,5,0,3,-12,.,.
CC(N=C1NS(=O)(=O)c2ccccc21)C(=O)N1CCc2ccccc2C1 (centres undefined),-10,0,2,0,1,5,.,.
CC(=O)N1CCc2cc(S(=O)(=O)NCC(=O)NCc3ccc(F)cc3)ccc21,.,.,.,.,.,-1,.,.
NS(=O)(=O)c1ccc(NC(=S)N2CCN(C(=O)C3CCCO3)CC2)cc1 (centres undefined),.,.,.,.,.,47*,1,1
Cc1cc(N2CCCC2)ccc1/C=N/n1cnnc1,2,0,-2,-1,-1,32*,3,2
Fc1cccc(C2NC(=S)NC3=C2N2CCC3CC2)c1 (centres undefined),-10,-2,0,1,-3,10,.,.
COc1cc(C2Nc3cccc4cccc(c34)N2)ccc1O,.,.,.,.,.,46*,15,-1
